Data set [1] has as its target T1, Metabotropic glutamate receptor 5 (Homo sapiens, UniProt P41594). As to the kind of experiment: Negative allosteric modulation of human recombinant mGluR5 expressed in HEK293 cells expressing GLAST assessed as inhibition of DHPG-induced intracellular Ca2+ level after 30 mins by FLIPR assay.
Target sequence in this assay (P41594 whole entry): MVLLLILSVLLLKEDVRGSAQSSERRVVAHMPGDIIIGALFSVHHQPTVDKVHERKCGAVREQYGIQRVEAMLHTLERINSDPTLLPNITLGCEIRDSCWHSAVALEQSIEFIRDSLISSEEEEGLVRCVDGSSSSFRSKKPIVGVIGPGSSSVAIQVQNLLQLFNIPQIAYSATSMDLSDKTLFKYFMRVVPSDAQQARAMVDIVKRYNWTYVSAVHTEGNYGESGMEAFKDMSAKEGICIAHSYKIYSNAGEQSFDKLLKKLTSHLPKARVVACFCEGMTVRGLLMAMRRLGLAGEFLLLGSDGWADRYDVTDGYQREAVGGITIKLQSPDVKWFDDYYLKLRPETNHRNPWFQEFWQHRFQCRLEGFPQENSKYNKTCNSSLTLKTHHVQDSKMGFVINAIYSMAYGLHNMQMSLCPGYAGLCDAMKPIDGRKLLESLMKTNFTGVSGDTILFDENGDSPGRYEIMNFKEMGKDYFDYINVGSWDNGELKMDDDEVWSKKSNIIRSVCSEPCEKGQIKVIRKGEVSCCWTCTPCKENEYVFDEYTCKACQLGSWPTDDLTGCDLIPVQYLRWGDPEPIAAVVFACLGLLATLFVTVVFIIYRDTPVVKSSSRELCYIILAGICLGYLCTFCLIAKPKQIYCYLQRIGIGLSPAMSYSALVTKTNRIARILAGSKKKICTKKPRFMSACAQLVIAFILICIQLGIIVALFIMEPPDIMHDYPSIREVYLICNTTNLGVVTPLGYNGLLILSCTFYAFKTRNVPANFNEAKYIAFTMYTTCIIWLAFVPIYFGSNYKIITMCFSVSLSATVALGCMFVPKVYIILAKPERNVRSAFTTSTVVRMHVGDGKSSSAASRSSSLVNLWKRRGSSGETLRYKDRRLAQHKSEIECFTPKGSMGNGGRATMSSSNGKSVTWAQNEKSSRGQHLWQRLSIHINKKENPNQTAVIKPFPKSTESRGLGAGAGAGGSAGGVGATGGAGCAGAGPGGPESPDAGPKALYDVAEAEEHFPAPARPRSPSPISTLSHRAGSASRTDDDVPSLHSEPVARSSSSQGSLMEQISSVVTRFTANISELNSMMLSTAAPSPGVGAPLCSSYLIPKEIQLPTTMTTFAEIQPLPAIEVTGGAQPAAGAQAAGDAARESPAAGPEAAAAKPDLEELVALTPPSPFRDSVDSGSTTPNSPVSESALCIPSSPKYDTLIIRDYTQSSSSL
In data set [2] the target is T1, Metabotropic glutamate receptor 5. As to the kind of experiment: Binding affinity to human mGluR5 expressed in HEK293 cell membranes expressing GLAST assessed as per mg of protein after 1 hr by scintillation counter. Particulars: tested as the 3H-labelled form.
Target sequence in this assay (P41594 21-1212 limits assumed): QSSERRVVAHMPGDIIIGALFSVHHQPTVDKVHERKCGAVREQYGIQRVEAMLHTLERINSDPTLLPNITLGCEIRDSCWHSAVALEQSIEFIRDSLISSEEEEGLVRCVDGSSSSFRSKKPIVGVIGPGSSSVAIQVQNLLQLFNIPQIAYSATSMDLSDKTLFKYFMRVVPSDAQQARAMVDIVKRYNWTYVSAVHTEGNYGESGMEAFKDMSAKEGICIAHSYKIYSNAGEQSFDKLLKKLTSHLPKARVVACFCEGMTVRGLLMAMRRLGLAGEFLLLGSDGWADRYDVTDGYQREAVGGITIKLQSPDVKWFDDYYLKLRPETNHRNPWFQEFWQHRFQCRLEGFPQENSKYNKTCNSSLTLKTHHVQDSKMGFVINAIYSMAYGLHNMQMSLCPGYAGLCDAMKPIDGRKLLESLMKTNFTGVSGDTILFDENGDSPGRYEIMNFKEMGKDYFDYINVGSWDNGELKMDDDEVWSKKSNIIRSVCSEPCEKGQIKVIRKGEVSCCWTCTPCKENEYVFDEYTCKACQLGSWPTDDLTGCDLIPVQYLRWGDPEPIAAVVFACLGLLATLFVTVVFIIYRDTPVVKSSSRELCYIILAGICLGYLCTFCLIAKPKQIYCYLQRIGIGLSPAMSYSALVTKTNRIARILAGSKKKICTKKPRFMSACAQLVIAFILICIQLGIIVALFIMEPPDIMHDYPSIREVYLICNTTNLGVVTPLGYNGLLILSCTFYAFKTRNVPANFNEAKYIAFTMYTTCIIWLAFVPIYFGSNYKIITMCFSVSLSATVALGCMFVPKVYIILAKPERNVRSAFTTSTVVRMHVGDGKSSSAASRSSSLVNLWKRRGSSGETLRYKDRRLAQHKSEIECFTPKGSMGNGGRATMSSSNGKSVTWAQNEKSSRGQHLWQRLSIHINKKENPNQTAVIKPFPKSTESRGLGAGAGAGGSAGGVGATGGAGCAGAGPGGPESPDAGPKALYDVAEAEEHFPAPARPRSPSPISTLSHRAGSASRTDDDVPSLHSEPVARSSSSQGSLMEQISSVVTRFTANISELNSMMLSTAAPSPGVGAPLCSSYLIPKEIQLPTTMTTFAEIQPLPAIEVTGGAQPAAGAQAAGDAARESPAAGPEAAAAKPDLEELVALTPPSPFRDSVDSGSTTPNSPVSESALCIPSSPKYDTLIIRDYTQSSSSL
The target is the same in data set [3]. As to the kind of experiment: Binding affinity to human mGluR5 expressed in HEK293 cell membranes expressing GLAST assessed as per mg of protein after 1 hr by scintillation counter in absence of MPEP. The settings on record: tested as the 3H-labelled form. In outline: (§1)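 [3H]AZD9272 equilibrium saturation binding on membranes from human mGluR5-GHEK cells (HEK293 stably expressing glutamate/aspartate transporter), run without MPEP or with 10 or 20 nM MPEP; filtration termination; Kd and Bmax (pmol/mg protein) derived per assay, three separate assays.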
Target sequence in this assay (P41594 21-1212 limits assumed): as above

The target is the same in data set [4]. As to the kind of experiment: Binding affinity to human mGluR5 expressed in HEK293 cell membranes expressing GLAST assessed as per mg of protein after 1 hr by scintillation counter in presence of 10 nM MPEP. Particulars: tested as the 3H-labelled form. The method in brief:
as §1
Target sequence in this assay (P41594 21-1212 limits assumed): as above

Data set [5] in a line: Clearance in Sprague-Dawley rat at 3 umol/kg, iv. The settings on record: in vivo. It is filed as ADME, organism-based. The method in brief: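 Male rats (n = 3) received a single intravenous dose of 3 µmol/kg. Vehicle was 40% w/w dimethylacetamide/40% w/w PEG 400/20% w/w water. Plasma drug was measured after liquid–liquid extraction by reversed-phase LC with APCI or ESI tandem MS.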

A short description of data set [6]: AUC in Sprague-Dawley rat at 3 umol/kg, po. It is filed as ADME, organism-based. The settings on record: plasma. In outline:
(§2)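 Male rats (n = 3) received a single oral dose of 3 µmol/kg. Vehicle was Polyvidon K30 1.7 mg/ml, sodium lauryl sulphate 0.34 mg/ml and glycerin 25.0 mg/ml in water. Plasma levels were measured by liquid–liquid extraction and reversed-phase LC-MS/MS (APCI or ESI).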

Data set [7] in a line: Oral bioavailability in Sprague-Dawley rat at 3 umol/kg. It is filed as ADME, organism-based. Particulars: in vivo. The method in brief: as §2
A short description of data set [8]: Plasma protein binding in Sprague-Dawley rat after 6 hrs by equilibrium dialysis method. It is filed as ADME, cell-free. The settings on record: read-out: PPB (converted). On the technique in general: Equilibrium dialysis compares concentrations on both sides of a semipermeable membrane.
Data set [9] has as its target Metabotropic glutamate receptor 5 (Rattus norvegicus) (UniProt P31424). Description: Binding affinity to mGluR5 in Sprague-Dawley rat striatum assessed per mg of protein after 60 mins by autoradiographic analysis. Particulars: tested as the 3H-labelled form.
In data set [10] the target is Metabotropic glutamate receptor 4 (Homo sapiens) (UniProt Q14833). As to the kind of experiment: Positive allosteric modulation of mGluR4 assessed as effect on intracellular Ca2+ level up to 30 uM by cell based FLIPR assay. It is filed as functional. The method in brief:
(§3)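 Each of the seven other mGluR subtypes was tested at concentrations up to 30 µM. Agonist, antagonist and positive allosteric modulator modes were each assessed. Read-out was the change in intracellular Ca2+ on FLIPR.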

The target is the same in data set [11]. As to the kind of experiment: Antagonist activity at mGluR4 assessed as effect on intracellular Ca2+ level up to 30 uM by cell based FLIPR assay. It is filed as functional. In outline: as §3
For data set [12], the target named is Metabotropic glutamate receptor 3 (Homo sapiens) (UniProt Q14832). As to the kind of experiment: Agonist activity at mGluR3 assessed as effect on intracellular Ca2+ level up to 30 uM by cell based FLIPR assay. It is filed as functional. The method in brief: as §3
Data set [13] addresses Metabotropic glutamate receptor 2 (Homo sapiens) (UniProt Q14416). As to the kind of experiment: Agonist activity at mGluR2 assessed as effect on intracellular Ca2+ level up to 30 uM by cell based FLIPR assay. It is filed as functional. In outline:
as §3

For data set [14], the target named is T1, Metabotropic glutamate receptor 5. Description: Binding affinity to human mGluR5 expressed in HEK293 cell membranes expressing GLAST assessed as per mg of protein after 1 hr by scintillation counter in presence of 20 nM MPEP. The settings on record: tested as the 3H-labelled form. The method in brief:
as §1
Target sequence in this assay (P41594 21-1212 limits assumed): as above

The nature of data set [15]: Cmax in Sprague-Dawley rat at 3 umol/kg, po. It is filed as ADME, organism-based. Set-up: dose 3 umol/kg, route oral. Particulars: in vivo. The method in brief: as §2
Data set [16] addresses T1, Metabotropic glutamate receptor 5. As to the kind of experiment: Negative allosteric modulation of human recombinant mGluR5 expressed in HEK293 cells expressing GLAST assessed as inhibition of glutamate-stimulated IP accumulation incubated for 10 mins prior to glutamate challenge measured 30 mins post glutamate challenge by scintillation counter in presence of [3H]myo-inositol. It is filed as functional, cell-based.

In data set [17] the target is Metabotropic glutamate receptor 5 (Rattus norvegicus) (UniProt P31424). Description: Negative allosteric modulation of rat recombinant mGluR5 expressed in HEK293 cells expressing GLAST assessed as inhibition of ATP-induced intracellular Ca2+ level at 10 uM after 30 mins by FLIPR assay. It is filed as functional, cell-based. In outline:
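FLIPR intracellular Ca2+ readout in background GHEK cells (HEK293 with glutamate/aspartate transporter, lacking mGluR5), stimulated with 10 µM ATP; test compound at 10 µM to check off-target inhibition.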

Data set [18] deals with T1, Metabotropic glutamate receptor 5. Description: Noncompetitive inhibition of human mGluR5 expressed in HEK cells assessed as inhibition of DHPG-induced intracellular Ca2+ level at 10 to 300 nM after 30 mins by FLIPR assay. It is filed as functional, cell-based. The settings on record: HEK293. The method in brief:
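Human mGluR5-GHEK cells on FLIPR: DHPG concentration–response curves run at increasing modulator concentrations, intracellular Ca2+ read-out; shifts in DHPG potency and maximal response evaluated for non-competitive interaction.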
Target sequence in this assay (P41594 21-1212 limits assumed): as above

Data set [19] has the same target. Particulars: HEK293, tested as the 3H-labelled form.
Target sequence in this assay (P41594 21-1212 limits assumed): as above
The target is the same in data set [20]. Particulars: HEK293, tested as the 3H-labelled form. This is another data set of the same source.
Data set [21] shares this target. Description: Displacement of [3H]MPEP from human mGluR5 expressed in HEK293 cell membranes expressing GLAST after 1 hr by scintillation counter.
Target sequence in this assay (P41594 whole entry): as the sequence (P41594 whole entry) above
Data set [22] has the same target. As to the kind of experiment: Displacement of [3H]AZD9272 from human mGluR5 expressed in HEK293 cell membranes expressing GLAST after 1 hr by scintillation counter. In general terms: Displacement assays read how much labelled ligand stays bound in the presence of the test substance.
Target sequence in this assay (P41594 whole entry): as above
Data set [23] concerns the target Metabotropic glutamate receptor 5 (Rattus norvegicus, UniProt P31424). As to the kind of experiment: Displacement of [3H]AZD9272 from mGluR5 in Sprague-Dawley rat striatum by autoradiographic analysis. The method in brief: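 Sections were cut from rat striatum (plates 13–16, 2 rats). They were incubated with 3 nM [3H]AZD9272 plus increasing concentrations of competitor. Nonspecific binding was defined with 10 µM MPEP. Bound label was read by autoradiography (mean, SD, n = 2).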

Data set [24] can be described thus: AUC (0 to 8 hrs) in Sprague-Dawley rat at 3 umol/kg, po. It is filed as ADME, organism-based. The arrangement: time < 8 hr, dose 3 umol/kg, route oral. Particulars: plasma. The method in brief: as §2

pIC50, pKi: −log10 of the molar value. The source made the active and inactive calls. The rule behind the calls is not given here. Some results are limits rather than exact numbers.

Metabotropic glutamate receptor 4 (Homo sapiens), sequence (Q14833 whole entry): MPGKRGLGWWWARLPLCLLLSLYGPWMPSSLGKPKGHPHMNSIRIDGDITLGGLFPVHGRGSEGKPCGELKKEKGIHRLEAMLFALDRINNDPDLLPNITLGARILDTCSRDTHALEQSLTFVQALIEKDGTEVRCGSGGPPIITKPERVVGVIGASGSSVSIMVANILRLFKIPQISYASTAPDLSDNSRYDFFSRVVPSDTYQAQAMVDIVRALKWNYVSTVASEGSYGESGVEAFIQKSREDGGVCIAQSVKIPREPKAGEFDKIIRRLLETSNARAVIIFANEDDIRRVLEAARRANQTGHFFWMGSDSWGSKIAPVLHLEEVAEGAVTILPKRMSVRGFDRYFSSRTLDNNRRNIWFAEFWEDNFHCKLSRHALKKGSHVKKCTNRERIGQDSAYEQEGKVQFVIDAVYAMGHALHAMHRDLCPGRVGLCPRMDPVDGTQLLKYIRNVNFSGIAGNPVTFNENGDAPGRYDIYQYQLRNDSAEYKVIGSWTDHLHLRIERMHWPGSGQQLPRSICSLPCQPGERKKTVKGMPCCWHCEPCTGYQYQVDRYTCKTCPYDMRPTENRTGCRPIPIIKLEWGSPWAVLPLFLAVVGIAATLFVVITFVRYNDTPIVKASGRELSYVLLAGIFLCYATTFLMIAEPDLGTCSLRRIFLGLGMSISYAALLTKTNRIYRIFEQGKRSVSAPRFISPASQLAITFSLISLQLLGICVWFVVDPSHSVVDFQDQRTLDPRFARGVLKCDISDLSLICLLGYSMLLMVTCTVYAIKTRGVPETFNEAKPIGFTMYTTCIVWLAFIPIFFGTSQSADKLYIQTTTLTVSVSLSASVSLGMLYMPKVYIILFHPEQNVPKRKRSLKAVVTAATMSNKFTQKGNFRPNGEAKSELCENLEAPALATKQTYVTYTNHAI
Metabotropic glutamate receptor 5 (Rattus norvegicus), sequence (P31424 21-1203 limits assumed): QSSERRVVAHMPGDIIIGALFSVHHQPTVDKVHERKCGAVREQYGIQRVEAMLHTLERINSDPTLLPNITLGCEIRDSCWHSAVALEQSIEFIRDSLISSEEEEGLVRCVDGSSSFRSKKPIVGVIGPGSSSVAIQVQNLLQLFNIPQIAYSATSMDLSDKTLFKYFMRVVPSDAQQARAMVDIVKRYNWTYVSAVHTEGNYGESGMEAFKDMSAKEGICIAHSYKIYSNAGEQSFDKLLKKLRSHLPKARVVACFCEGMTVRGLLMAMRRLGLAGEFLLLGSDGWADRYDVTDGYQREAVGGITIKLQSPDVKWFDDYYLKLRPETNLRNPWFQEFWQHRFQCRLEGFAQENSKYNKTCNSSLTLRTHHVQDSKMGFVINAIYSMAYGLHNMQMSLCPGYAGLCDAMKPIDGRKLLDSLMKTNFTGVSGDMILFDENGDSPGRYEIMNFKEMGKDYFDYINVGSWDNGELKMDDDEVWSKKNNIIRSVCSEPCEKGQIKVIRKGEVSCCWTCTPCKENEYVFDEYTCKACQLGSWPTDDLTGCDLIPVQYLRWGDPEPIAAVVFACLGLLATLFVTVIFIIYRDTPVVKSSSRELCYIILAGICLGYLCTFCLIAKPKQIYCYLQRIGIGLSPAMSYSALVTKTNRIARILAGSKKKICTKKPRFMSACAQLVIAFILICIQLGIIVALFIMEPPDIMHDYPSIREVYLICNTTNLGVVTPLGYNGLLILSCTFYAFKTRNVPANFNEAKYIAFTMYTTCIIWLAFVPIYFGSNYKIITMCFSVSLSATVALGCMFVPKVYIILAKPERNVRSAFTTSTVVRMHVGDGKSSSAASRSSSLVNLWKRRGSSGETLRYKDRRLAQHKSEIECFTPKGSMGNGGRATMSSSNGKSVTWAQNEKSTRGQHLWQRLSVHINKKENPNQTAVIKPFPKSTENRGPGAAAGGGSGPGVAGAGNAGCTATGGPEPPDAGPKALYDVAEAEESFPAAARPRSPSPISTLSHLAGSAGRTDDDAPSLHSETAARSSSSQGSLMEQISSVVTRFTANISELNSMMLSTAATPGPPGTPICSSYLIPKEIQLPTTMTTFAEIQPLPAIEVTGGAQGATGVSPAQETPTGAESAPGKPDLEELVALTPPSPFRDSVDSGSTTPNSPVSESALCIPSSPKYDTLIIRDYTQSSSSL

As a reminder, the pIC50 is the IC50 on a negative log10 scale, so that one unit is a factor of ten. In general, clearance refers to the volume of plasma or blood freed of the substance per unit of time. A low value points to a low capacity for elimination. The AUC is concentration integrated over time. The term bioavailability denotes dose-corrected exposure relative to a reference, in per cent. A higher bioavailability goes with much systemic uptake. Broadly, the inhibition is the percentage by which the read-out fell short of the control. As usually defined, the Cmax is the peak of the concentration-time curve. For `N#Cc1cc(F)cc(-c2nc(-c3ccc(F)cn3)no2)c1`, the values for the pIC50 in [1] and in [16] were 8.12 and 7.59, respectively. In addition, the Bmax in [2] was 4.4 pmol; in [3] it was 5.3 pmol; in [4] it was 5.1 pmol; in data set [9] it was 1550 fmol/mg; in [14] it was 5 pmol. Besides, the clearance in [5] was 5.17 mL/min/kg. The area under the curve (AUC) in [6] is 5.4 µM·h. In data set [7], this compound registered a bioavailability of 56%. For the same compound, the fraction unbound at 6 h in data set [8] is 0.2. Besides, the Activity in [10], in data set [12] and in data set [13] was less than 50% in each case. The inhibition was less than 50% in data set [11] and “Dose-dependent effect” in data set [16]. Also, the peak concentration (Cmax) in [15] turned out to be 460 nM. Also, the inhibition entry in [17] was “inactive”. For the same compound, the inhibition result in data set [18] was “Active”. Moreover, the T1/2 stood at 3.45 min in data set [19] and 7.85 min in data set [20].

One may read the pKi as the negative decadic logarithm of the Ki, by convention in mol/L. Higher therefore signals a small Ki. In general, AUC(0-t) refers to the area under the concentration-time curve up to a stated or last time point. A low value points to low exposure. On to `N#Cc1ccc(-c2noc(-c3cc(F)cc(C#N)c3)n2)nc1`, for which the pIC50 was 7.87 in data set [1], 7.84 in data set [23] and 7.29 in data set [16]. The pKi in [21] is 7.55; in [22] it was 7.75. The clearance in [5] was 4 mL/min/kg. Further, the AUC(0-t) at 8 h in data set [24] was 3.6 µM·h. The bioavailability in data set [7] worked out at 46%. The fraction unbound at 6 h in data set [8] is 0.23. Besides, the Activity in [10], in [12] and in data set [13] was less than 50% in each case. The inhibition was less than 50% in [11] and “Dose-dependent effect” in data set [16]. Further, in data set [15], the Cmax stood at 500 nM. Besides, the inhibition entry in [17] was “inactive”. Besides, the inhibition result in data set [18] was “Active”.

(Values after ChEMBL document CHEMBL2163282, “Discovery and characterization of AZD9272 and AZD6538-Two novel mGluR5 negative allosteric modulators selected for clinical development” (Bioorg Med Chem Lett, 2012).)
